Measurements published in article PMC12777986 (RSC Medicinal Chemistry, 2025).
“Also recorded” adds a separate entry of the source.

What was measured:
[1] = biological target: T1, PCFT transporter (Homo sapiens, UniProt Q96NT5); assay: Folate uptake assay in Caco-2 cell monolayers; assay type: cell-based; details: Caco-2, pH 5.5, read-out: inhibition of folate uptake
T1 sequence (Q96NT5 1-459): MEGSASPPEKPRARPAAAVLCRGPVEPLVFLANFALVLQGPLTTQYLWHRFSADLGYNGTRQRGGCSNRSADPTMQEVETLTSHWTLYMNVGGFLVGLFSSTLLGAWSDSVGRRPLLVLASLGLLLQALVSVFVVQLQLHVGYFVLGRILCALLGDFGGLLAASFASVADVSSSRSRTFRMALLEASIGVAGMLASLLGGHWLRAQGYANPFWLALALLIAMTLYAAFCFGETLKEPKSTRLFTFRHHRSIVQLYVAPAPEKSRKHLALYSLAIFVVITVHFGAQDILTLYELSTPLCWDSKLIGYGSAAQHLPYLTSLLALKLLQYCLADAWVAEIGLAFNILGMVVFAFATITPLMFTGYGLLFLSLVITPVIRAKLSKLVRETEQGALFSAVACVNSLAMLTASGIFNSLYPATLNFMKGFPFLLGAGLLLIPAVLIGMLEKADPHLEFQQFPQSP
Method in brief: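 Caco-2 cells were grown in high-glucose DMEM with 10% FBS, penicillin/streptomycin and NEAA, seeded at 3 × 10^4 cells/well and differentiated 8–10 days. Monolayers were pre-incubated 30 min at 37 °C in HBSS/10 mM MES pH 5.5 with compound (50 μM), pemetrexed or DMSO, then exposed 6 min to 10 nM [3H]folic acid ± inhibitor. Uptake was counted by scintillation, normalized to BCA protein and expressed as % of vehicle. Run in duplicate.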

[2] = Plasma protein binding, rapid equilibrium dialysis; assay type: in vitro ADME; details: human, pH 7.4
Method in brief: (§1)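 Equilibrium dialysis (RED): compound was spiked at 2 μM into human or CD1 mouse plasma against PBS pH 7.4. Warfarin served as positive control. Plates were shaken gently at 37 °C for 6 h, and both chambers were quantified by LC–MS to give the unbound fraction.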

[3] = Plasma protein binding, rapid equilibrium dialysis; assay type: in vitro ADME, mouse (strain CD1); details: CD1, mouse, pH 7.4
Method in brief: as §1

[4] = Stability in human plasma; assay type: in vitro ADME; details: 2 μM, after 4 h
[5] = Stability in mouse plasma; assay type: in vitro ADME, mouse (strain CD1); details: 2 μM, after 4 h
[6] = Stability in human liver microsomes; assay type: in vitro ADME; details: 2 μM, after 2 h
Method in brief: (§2)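 Compound (2 μM) was incubated at 37 °C with human or CD1 mouse liver microsome suspension. The reaction was initiated by adding NADPH as CYP cofactor.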

[7] = Stability in mouse liver microsomes; assay type: in vitro ADME, mouse (strain CD1); details: 2 μM, after 2 h
Method in brief: as §2

[8] = test system: HepG2 cells; assay: HepG2 cytotoxicity assay; assay type: cell-based, human; details: 50 μM
Method in brief: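 HepG2 cells were kept in DMEM with 10% FBS and penicillin/streptomycin at 37 °C, 5% CO2, seeded ~5000 cells/well and allowed to attach overnight. Serial dilutions of compound in medium were added, with 0.1% DMSO vehicle and terfenadine as positive control. Viability was read by CellTiter-Glo ATP luminescence and normalized to vehicle as % viability per concentration.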

[9] = Bidirectional Caco-2 cell permeability assay; assay type: in vitro ADME; details: human
[10] = biological target: cloned hERG potassium channels (Homo sapiens, UniProt Q12809); assay: hERG assay, automated patch clamp; assay type: cell-based
Method in brief: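 Automated parallel patch clamp (QPatch II) was run at room temperature on HEK293 cells expressing KCNH2. Compound was applied at 0.1, 1, 10 and 100 μM (n ≥ 3), at least 6 min per concentration, from DMSO stocks diluted into HEPES-buffered saline. Cisapride 0.05 μM served as positive control. % current inhibition came from steady-state currents before and after each application.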

[11] = biological target: T2, CYP1A2 (Homo sapiens, UniProt P05177); assay: Human liver microsome CYP inhibition assay, CYP1A2; assay type: biochemical; details: human liver microsomes
T2 sequence (P05177 1-516): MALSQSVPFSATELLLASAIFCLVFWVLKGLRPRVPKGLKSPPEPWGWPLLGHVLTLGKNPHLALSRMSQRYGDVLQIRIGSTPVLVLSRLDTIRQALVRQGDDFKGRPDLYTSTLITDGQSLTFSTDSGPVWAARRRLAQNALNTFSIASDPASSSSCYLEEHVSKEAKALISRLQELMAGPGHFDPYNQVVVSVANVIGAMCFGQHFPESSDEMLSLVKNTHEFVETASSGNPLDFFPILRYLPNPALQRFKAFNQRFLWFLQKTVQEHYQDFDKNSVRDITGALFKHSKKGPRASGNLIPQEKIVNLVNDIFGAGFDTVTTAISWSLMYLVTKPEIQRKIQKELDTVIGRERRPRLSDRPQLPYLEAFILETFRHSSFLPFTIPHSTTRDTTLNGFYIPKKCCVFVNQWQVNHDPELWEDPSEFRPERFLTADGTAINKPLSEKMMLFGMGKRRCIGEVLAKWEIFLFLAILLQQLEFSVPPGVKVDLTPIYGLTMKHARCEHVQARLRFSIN
Method in brief: (§3)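 Human liver microsomes were mixed with an isoform-specific CYP substrate and either compound or a positive-control inhibitor, then pre-incubated at 37 °C for 30 min. Reactions were started by adding an NADPH-regenerating system.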

[12] = biological target: T3, CYP2B6 (Homo sapiens, UniProt P20813); assay: Human liver microsome CYP inhibition assay, CYP2B6; assay type: biochemical; details: human liver microsomes
T3 sequence (P20813 1-491): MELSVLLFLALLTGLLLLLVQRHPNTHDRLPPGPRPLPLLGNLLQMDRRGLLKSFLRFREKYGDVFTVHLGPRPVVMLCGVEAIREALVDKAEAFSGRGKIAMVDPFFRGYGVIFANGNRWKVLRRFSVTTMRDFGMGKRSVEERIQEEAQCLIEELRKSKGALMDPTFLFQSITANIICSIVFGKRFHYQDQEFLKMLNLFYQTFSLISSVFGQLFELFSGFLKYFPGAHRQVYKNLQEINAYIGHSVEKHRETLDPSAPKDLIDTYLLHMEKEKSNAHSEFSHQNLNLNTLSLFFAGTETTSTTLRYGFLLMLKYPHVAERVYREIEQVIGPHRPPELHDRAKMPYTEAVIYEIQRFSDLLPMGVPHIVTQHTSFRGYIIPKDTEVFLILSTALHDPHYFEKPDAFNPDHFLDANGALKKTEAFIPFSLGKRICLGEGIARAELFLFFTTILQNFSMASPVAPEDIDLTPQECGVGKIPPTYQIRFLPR
Method in brief: as §3

[13] = biological target: T4, CYP2C8 (Homo sapiens, UniProt P10632); assay: Human liver microsome CYP inhibition assay, CYP2C8; assay type: biochemical; details: human liver microsomes
T4 sequence (P10632 1-490): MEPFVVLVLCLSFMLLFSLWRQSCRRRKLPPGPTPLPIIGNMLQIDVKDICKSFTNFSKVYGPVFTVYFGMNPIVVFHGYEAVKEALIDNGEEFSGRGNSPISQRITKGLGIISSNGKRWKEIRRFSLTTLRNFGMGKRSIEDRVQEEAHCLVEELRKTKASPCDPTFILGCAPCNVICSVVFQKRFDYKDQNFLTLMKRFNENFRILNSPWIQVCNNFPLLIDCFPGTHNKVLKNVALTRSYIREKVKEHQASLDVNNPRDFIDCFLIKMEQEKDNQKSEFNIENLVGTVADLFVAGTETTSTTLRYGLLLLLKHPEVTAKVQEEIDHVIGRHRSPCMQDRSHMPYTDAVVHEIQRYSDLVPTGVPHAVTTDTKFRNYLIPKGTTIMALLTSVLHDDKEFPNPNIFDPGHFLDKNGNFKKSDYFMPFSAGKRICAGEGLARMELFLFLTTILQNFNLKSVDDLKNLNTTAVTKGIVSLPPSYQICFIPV
Method in brief: as §3

[14] = biological target: CYP2C9 (Homo sapiens, UniProt P11712); assay: Human liver microsome CYP inhibition assay, CYP2C9; assay type: biochemical; details: human liver microsomes
Method in brief: as §3

[15] = biological target: CYP2C19 (Homo sapiens, UniProt P33261); assay: Human liver microsome CYP inhibition assay, CYP2C19; assay type: biochemical; details: human liver microsomes
Method in brief: as §3

[16] = biological target: CYP2D6 (Homo sapiens, UniProt P10635); assay: Human liver microsome CYP inhibition assay, CYP2D6; assay type: biochemical; details: human liver microsomes
Method in brief: as §3

[17] = biological target: CYP3A4 (Homo sapiens, UniProt P08684); assay: Human liver microsome CYP inhibition assay, CYP3A4; assay type: biochemical; details: human liver microsomes
Method in brief: as §3

[18] = Single-dose pharmacokinetics in mice; assay type: in vivo, male CD1 mice
[19] = Single-dose pharmacokinetics in rats; assay type: in vivo, male Sprague–Dawley rats; details: rats vs mice, oral single dose
Method in brief: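 Male Sprague–Dawley rats with jugular vein cannulas (n = 3/group) were fasted overnight, with food returned 4 h post-dose. Single oral gavage of 100 or 200 mg kg−1 (10 or 20 mg mL−1; 10 mL kg−1) in 40% DMSO/60% 0.5% methyl cellulose. Cannula blood was drawn at 0.5, 1, 2, 4, 6, 8 and 24 h into K2EDTA, spun to plasma at 5 °C and stored at −70 °C for PK analysis.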

[20] = Single-dose safety observation and gross necropsy in mice; assay type: in vivo, male CD1 mice
Method in brief: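 Male CD1 mice (n = 3/group) were housed individually in metabolic cages and fasted 4 h, with food returned 2 h post-dose. They received one oral gavage of 25, 50 or 100 mg kg−1 (2.5–10 mg mL−1; 10 mL kg−1) in 40% DMSO/60% 0.5% methyl cellulose. Animals were monitored 14 days and weighed pre-dose and on days 7 and 14. CO2 euthanasia was followed by gross necropsy.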

[21] = Single-dose safety observation and gross necropsy in rats; assay type: in vivo, male Sprague–Dawley rats
Method in brief: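 Male Sprague–Dawley rats (n = 3/group) were housed in metabolic cages and fasted overnight, with food returned 4 h post-dose. They received one oral gavage of 100 or 200 mg kg−1 (10 mL kg−1) in 40% DMSO/60% 0.5% methyl cellulose. Animals were monitored for 14 days, with body weight recorded before dosing and on days 7 and 14. Gross necropsy was done after CO2 euthanasia.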

[22] = test system: C. elegans strain N2; assay: C. elegans lifespan assay; assay type: in vivo; details: for maximal lifespan: untreated 27 d
[23] = test system: Salmonella typhimurium tester strains TA98, TA100, TA1535, TA1537 and Escherichia coli strain WP2 uvrA; assay: Ames bacterial reverse mutation assay; details: 1.4 × 10^−7 to 2.3 mM
[24] = male, CD1, mouse, plasma, po, 100 mg/kg
[25] = monitored 14 days after single oral dose
[26] = continuous exposure, 50 and 100 μM

Sequence of cloned hERG potassium channels (Q12809 whole entry): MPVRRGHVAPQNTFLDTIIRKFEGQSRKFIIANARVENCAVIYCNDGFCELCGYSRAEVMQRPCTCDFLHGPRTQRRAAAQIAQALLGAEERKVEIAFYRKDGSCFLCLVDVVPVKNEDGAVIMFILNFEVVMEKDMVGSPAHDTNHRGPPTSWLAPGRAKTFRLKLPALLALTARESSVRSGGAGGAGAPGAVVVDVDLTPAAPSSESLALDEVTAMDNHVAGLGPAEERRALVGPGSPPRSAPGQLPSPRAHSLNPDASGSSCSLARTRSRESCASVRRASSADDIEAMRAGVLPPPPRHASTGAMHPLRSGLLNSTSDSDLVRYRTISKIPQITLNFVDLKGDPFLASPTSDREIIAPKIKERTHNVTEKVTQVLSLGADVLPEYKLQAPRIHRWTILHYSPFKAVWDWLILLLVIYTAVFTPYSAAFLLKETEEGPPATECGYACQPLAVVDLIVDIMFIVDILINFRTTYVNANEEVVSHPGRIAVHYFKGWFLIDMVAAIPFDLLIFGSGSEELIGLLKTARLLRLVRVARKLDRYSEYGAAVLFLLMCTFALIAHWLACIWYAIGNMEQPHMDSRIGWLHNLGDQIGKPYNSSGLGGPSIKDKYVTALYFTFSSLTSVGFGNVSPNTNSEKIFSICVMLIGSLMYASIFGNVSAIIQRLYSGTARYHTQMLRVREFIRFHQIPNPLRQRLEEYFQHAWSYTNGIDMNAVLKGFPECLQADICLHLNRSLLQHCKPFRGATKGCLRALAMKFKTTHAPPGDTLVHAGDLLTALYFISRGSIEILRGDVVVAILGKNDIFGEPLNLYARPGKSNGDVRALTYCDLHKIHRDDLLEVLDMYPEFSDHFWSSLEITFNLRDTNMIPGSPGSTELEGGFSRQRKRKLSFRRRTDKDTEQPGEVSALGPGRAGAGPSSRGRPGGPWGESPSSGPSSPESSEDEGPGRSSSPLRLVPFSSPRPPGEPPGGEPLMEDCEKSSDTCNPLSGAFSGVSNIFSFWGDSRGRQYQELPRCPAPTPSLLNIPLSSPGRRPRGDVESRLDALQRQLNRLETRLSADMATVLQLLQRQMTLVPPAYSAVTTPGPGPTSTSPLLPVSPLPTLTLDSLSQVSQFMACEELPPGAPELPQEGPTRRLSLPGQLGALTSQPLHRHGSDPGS
Sequence of CYP3A4 (P08684 whole entry): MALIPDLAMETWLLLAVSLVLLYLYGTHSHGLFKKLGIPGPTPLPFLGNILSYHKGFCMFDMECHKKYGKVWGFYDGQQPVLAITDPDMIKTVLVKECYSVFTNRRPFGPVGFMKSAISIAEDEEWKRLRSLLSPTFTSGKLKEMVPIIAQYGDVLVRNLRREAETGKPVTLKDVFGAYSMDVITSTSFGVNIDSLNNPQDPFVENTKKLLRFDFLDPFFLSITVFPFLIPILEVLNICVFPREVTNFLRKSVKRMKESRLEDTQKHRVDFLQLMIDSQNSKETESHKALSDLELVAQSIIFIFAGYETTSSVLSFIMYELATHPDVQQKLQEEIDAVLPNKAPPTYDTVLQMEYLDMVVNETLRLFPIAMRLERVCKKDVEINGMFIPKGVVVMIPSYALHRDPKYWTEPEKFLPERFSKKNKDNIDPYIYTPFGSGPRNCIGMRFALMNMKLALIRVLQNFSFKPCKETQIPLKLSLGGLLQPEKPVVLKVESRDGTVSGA
Sequence of CYP2D6 (P10635 whole entry): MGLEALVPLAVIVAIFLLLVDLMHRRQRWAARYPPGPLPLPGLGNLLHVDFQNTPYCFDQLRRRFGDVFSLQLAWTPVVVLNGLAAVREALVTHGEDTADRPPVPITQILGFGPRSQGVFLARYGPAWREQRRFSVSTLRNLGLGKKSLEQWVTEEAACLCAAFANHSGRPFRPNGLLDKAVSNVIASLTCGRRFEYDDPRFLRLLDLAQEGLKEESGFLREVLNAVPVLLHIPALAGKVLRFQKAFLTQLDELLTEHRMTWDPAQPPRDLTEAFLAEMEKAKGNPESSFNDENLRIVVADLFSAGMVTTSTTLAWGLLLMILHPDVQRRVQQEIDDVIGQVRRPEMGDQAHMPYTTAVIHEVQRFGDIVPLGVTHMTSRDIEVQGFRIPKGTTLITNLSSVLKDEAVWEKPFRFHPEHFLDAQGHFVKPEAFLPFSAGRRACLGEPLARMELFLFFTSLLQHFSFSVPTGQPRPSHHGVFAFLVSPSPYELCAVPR
Sequence of CYP2C9 (P11712 whole entry): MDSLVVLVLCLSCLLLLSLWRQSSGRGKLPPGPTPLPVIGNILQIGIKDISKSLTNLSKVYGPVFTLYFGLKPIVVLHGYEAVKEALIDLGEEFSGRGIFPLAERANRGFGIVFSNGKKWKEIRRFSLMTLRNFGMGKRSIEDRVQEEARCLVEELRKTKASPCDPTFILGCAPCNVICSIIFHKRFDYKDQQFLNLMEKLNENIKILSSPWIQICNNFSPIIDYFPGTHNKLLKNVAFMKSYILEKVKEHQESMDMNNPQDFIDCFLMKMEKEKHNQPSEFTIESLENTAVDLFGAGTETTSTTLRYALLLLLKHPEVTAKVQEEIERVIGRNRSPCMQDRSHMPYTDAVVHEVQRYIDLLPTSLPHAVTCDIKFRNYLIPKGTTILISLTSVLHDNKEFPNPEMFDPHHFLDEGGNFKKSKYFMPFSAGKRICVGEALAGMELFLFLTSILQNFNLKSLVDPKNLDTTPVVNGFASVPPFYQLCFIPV
Sequence of CYP2C19 (P33261 whole entry): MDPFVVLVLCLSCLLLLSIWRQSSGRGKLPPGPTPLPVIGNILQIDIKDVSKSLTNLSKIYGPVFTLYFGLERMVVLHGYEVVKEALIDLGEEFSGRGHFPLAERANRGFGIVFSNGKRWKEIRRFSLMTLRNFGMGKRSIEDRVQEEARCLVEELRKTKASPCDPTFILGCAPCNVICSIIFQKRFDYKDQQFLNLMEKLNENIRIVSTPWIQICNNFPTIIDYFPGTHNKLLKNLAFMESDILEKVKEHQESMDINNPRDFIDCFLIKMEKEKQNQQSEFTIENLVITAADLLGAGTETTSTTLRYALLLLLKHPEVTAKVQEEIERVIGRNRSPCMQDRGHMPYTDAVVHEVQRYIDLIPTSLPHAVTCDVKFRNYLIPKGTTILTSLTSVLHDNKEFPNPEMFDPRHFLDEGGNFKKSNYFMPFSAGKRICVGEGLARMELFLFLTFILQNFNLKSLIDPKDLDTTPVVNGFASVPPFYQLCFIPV

Structure (SMILES): CC(=O)N1CCC(C(=O)N2CCN3C(=O)c4cc(-c5ccccc5)ccc4NC(=O)C3C2)CC1 (centres unmarked) [MPOL_B_1, 13-(1-acetylpiperidine-4-carbonyl)-5-phenyl-1,9,13-triazatricyclo[9.4.0.03,8]pentadeca-3(8),4,6-triene-2,10-dione]
- inhibition at 50 µM [1]: 42%
- fraction unbound at 6 h, 2 μM [2]: 0.525 ± 0.08
- fraction unbound at 6 h, 2 μM [3]: 0.294 ± 0.059
- Stability in human plasma [4]: >90% after 4 h
- Stability in mouse plasma [5]: >90% after 4 h
- Stability in human microsomes [6]: >90% after 2 h
- Stability in mouse microsomes [7]: 83% after 2 h
- Hep2 cells cytotoxicity [8]: Not significant
- Papp A→B at 2 h, 10 μM [9]: 0.37 ×10⁻⁶ cm/s
- Papp B→A at 2 h, 10 μM [9]: 7.17 ×10⁻⁶ cm/s
- IC50 [10]: 87 µM
- inhibition at 5 min, 50 µM [11]: 5.2%
- inhibition at 5 min, 50 µM [12]: 0%
- inhibition at 5 min, 50 µM [13]: 4.9%
- inhibition at 5 min, 50 µM [14]: 11.4%
- inhibition at 5 min, 50 µM [15]: 19.4%
- inhibition at 5 min, 50 µM [16]: 16.9%
- inhibition at 5 min, 50 µM [17]: 22.5%
- concentration of the drug in fecal samples ([18]; collected 24 hours after oral administration): 5 to 10 mg/g
- AUC(0-t) [18, 24]: 2380 ± 1180 ng·h/mL
- Cmax [18, 24]: 416 ± 67 ng/mL
- Tmax [18, 24]: 1.7 ± 0.6 h
- half-life [18, 24]: 5.7 ± 4.1 h
- systemic bioavailability (dose proportionality of AUC) ([18]; mice, oral gavage 25, 50 and 100 mg kg^−1): became saturated at doses of 50 mg kg^−1 and above
- systemic bioavailability in rats, times lower than in mice [19]: approximately 10 times
- gross necropsy ([20]; group 2, 50 mg kg^−1): had an enlarged stomach when gross necropsy was performed, and another from the same group had dark patches on the lungs
- gross necropsy ([20]; highest dose (100 mg kg^−1)): no organ pathologies or other abnormalities; also recorded: No abnormalities
- body weight loss [20, 25]: no significant body weight loss
- signs of illness [20, 25]: no signs of illness
- gross necropsy ([21]; group 1, 100 mg kg^−1): enlarged stomach and caecum and blood in the abdominal cavity
- gross necropsy ([21]; highest dose (200 mg kg^−1)): no organ pathologies or other abnormalities
- body weight loss [21, 25]: no significant body weight loss
- signs of illness [21, 25]: no signs of illness
- maximal lifespan ([22]; 50 μM): 35 days
- maximal lifespan ([22]; 100 μM): 35 days
- increase of lifespan ([22]; C. elegans): up to 30%
- longer maximal lifespan [22, 26]: ~30%
- longer mean lifespan [22, 26]: ~30%
- Ames mutagenicity test [23]: Not mutagenic

Structure (SMILES): Cc1ccc(NC(=O)N2Cc3[nH]cnc3C[C@H]2c2nc(-c3ccc4c(c3)OCO4)no2)cc1 [MPOL_D_1, (6S)-6-[3-(2H-1,3-benzodioxol-5-yl)-1,2,4-oxadiazol-5-yl]-N-(4-methylphenyl)3H,4H,5H,6H,7H-imidazo[4,5-c]pyridine-5-carboxamide]
- effect on lifespan ([22]; dose range 1–100 μM, compared with MPOL_B_1): did not exhibit similar effects

Structure (SMILES): Nc1nc2[nH]cc(CCc3ccc(C(=O)N[C@@H](CCC(=O)O)C(=O)O)cc3)c2c(=O)[nH]1 [pemetrexed, reference compound]
- inhibition at 50 µM [1]: 62%
